Data as given in ChEMBL document CHEMBL4368943 (J Med Chem, 2019).
Blank lines part the entries; values can stand above or below the compound they belong to. The source made the active and inactive calls. The rule behind the calls is not given here.

Key:
[1] = molecular target: T1, von Hippel-Lindau disease tumor suppressor/Estrogen receptor/Cullin-2 (Homo sapiens, UniProt P03372+P40337+Q13617); assay: Protac activity against VHL/cullin2/ERalpha in human MCF7 cells assessed as ERalpha degradation by measuring ER protein/GADPH ratio at 1 nM after 4 hrs by Western blot analysis relative to control; assay type: cell-based
Summary of the method: (§1)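 MCF-7 cells (DMEM, 10% FBS, passages 3−8) exposed 4 h. Lysed in RIPA with protease inhibitors; equal protein on 10% SDS-PAGE, PVDF, anti-ERα blot. Membranes stripped and reprobed for GAPDH. ERα/GAPDH ratio normalized to DMSO = 100; DC50 from densitometry of the dose series.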
Target sequence in this assay (P03372 whole entry, looked up): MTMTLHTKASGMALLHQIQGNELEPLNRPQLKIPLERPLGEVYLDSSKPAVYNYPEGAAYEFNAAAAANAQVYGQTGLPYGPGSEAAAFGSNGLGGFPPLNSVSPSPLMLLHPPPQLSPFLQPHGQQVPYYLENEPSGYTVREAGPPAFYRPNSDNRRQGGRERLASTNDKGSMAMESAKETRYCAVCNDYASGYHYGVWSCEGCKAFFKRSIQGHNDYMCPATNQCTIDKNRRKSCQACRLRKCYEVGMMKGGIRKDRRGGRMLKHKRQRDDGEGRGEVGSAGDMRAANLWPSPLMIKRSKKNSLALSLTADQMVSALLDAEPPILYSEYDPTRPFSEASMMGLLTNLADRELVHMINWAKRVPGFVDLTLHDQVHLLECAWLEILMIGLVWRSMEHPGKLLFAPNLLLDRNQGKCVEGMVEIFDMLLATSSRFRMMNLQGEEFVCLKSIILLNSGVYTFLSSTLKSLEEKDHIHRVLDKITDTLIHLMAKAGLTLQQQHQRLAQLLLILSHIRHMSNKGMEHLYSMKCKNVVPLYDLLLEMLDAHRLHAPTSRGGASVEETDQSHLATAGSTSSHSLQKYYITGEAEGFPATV
Target sequence in this assay (P40337 whole entry, looked up): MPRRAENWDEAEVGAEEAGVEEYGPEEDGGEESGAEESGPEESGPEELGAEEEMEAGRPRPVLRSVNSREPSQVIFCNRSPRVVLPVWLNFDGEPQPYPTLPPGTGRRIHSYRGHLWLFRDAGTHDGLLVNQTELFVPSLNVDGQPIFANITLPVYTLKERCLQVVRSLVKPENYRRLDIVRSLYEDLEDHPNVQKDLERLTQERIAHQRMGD
Target sequence in this assay (Q13617 whole entry, looked up): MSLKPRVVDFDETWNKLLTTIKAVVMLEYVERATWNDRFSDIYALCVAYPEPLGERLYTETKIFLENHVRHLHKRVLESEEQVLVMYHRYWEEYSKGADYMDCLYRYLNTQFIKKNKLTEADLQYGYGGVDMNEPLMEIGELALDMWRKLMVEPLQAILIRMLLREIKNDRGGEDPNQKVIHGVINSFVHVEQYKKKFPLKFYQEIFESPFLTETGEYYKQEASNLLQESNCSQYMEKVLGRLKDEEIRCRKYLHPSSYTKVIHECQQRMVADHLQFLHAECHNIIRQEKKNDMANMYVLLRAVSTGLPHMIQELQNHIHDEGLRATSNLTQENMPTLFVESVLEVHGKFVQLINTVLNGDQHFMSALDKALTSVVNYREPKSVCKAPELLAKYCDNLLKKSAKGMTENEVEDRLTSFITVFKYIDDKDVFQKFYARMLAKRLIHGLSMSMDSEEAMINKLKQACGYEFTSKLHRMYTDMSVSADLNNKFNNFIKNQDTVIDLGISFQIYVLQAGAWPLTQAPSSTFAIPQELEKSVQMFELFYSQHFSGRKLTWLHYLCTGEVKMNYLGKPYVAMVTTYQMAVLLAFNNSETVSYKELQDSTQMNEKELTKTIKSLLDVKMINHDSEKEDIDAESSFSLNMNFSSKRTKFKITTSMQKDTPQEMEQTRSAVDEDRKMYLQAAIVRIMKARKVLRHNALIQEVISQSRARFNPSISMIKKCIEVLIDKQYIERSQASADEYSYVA

[2] = molecular target: T1, von Hippel-Lindau disease tumor suppressor/Estrogen receptor/Cullin-2; assay: Protac activity against VHL/cullin2/ERalpha in human MCF7 cells assessed as ERalpha degradation by measuring ER protein/GADPH ratio at 10 nM after 4 hrs by Western blot analysis relative to control; assay type: cell-based; summary of the method: as §1
Target sequence in this assay (P03372 whole entry, looked up): as the sequence (P03372 whole entry, looked up) above
Target sequence in this assay (P40337 whole entry, looked up): as the sequence (P40337 whole entry, looked up) above
Target sequence in this assay (Q13617 whole entry, looked up): as the sequence (Q13617 whole entry, looked up) above

[3] = molecular target: T1, von Hippel-Lindau disease tumor suppressor/Estrogen receptor/Cullin-2; assay: Protac activity against VHL/cullin2/ERalpha in human MCF7 cells assessed as ERalpha degradation by measuring ER protein/GADPH ratio at 1000 nM after 4 hrs by Western blot analysis relative to control; assay type: cell-based; summary of the method: as §1
Target sequence in this assay (P03372 whole entry, looked up): as the sequence (P03372 whole entry, looked up) above
Target sequence in this assay (P40337 whole entry, looked up): as the sequence (P40337 whole entry, looked up) above
Target sequence in this assay (Q13617 whole entry, looked up): as the sequence (Q13617 whole entry, looked up) above

[4] = molecular target: T1, von Hippel-Lindau disease tumor suppressor/Estrogen receptor/Cullin-2; assay: Protac activity against VHL/cullin2/ERalpha in human MCF7 cells assessed as ERalpha degradation by measuring ER protein/GADPH ratio at 100 nM after 4 hrs by Western blot analysis relative to control; assay type: cell-based; summary of the method: as §1
Target sequence in this assay (P03372 whole entry, looked up): as the sequence (P03372 whole entry, looked up) above
Target sequence in this assay (P40337 whole entry, looked up): as the sequence (P40337 whole entry, looked up) above
Target sequence in this assay (Q13617 whole entry, looked up): as the sequence (Q13617 whole entry, looked up) above

MCF7 [5] = assay: Inhibition of cell growth in human MCF7 cells after 4 days by wst-8-based colorimetric analysis relative to control; assay type: functional
Summary of the method: (§2)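 Cells seeded at 1500/well overnight, then exposed to graded compound doses for 4 days. Growth read by colorimetric WST-8 assay. GI50 from fitted curves. MCF-7 cells were kept in DMEM, 10% FBS, passages 3−8; human mammary epithelial cells were run the same way.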

MCF7 [6] = assay: Inhibition of cell growth in human MCF7 cells after 4 days by wst-8-based colorimetric analysis; assay type: functional; details: MCF7, 96 h; summary of the method: as §2
[7] = Binding affinity to His-TEV-tagged VHL (54 to 213 residues) (unknown origin)/Elongin B (1 to 118 residues)/Elongin C (1 to 96 residues) expressed in Escherichia coli BL21(DE3) by FP assay; parameters: species or system Homo sapiens
Summary of the method: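 Competitive FP. Tracer is a fluorescent VHL ligand (Kd 2.3 nM). VHL–ElonginB/C complex and tracer each at 5 nM final, preincubated. Compound in DMSO (5 µL into 95 µL) for 60 min at room temperature with shaking. Ex 485/em 530 nm. IC50 by nonlinear regression; Ki from probe KD and protein/probe concentrations. Duplicate, three independent experiments.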

[8] = molecular target: T1, von Hippel-Lindau disease tumor suppressor/Estrogen receptor/Cullin-2; assay: Protac activity against VHL/cullin2/ERalpha in human MCF7 cells assessed as ERalpha degradation by measuring ER protein/GAPDH ratio at 0.6 nM after 4 hrs by Western blot analysis relative to control; assay type: cell-based; summary of the method: as §1
Target sequence in this assay (P03372 whole entry, looked up): as the sequence (P03372 whole entry, looked up) above
Target sequence in this assay (P40337 whole entry, looked up): as the sequence (P40337 whole entry, looked up) above
Target sequence in this assay (Q13617 whole entry, looked up): as the sequence (Q13617 whole entry, looked up) above

[9] = molecular target: T1, von Hippel-Lindau disease tumor suppressor/Estrogen receptor/Cullin-2; assay: Protac activity against VHL/cullin2/ERalpha in human MCF7 cells assessed as ERalpha degradation by measuring reduction in ER protein level pre-treated with raloxifene for 2 hrs followed by compound exposure at 30 nM for 4 hrs by Western blot analysis; assay type: cell-based
Target sequence in this assay (P03372 whole entry, looked up): as the sequence (P03372 whole entry, looked up) above
Target sequence in this assay (P40337 whole entry, looked up): as the sequence (P40337 whole entry, looked up) above
Target sequence in this assay (Q13617 whole entry, looked up): as the sequence (Q13617 whole entry, looked up) above

[10] = molecular target: T1, von Hippel-Lindau disease tumor suppressor/Estrogen receptor/Cullin-2; assay: Protac activity against VHL/cullin2/ERalpha in human T47D cells assessed as ERalpha degradation by measuring ER protein/GAPDH ratio at 0.3 nM after 4 hrs by Western blot analysis relative to control; assay type: cell-based
Summary of the method: (§3)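 T47D cells (DMEM, 10% FBS, passages 3−8) exposed 4 h over a dose series. RIPA lysates, equal protein, 10% SDS-PAGE, anti-ERα Western blot. ERα band density normalized to GAPDH; DC50 derived from the quantified dose–response.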

MDA-MB-231 = assay: Inhibition of cell growth in human MDA-MB-231 cells at 10^-13 to 10^-5 M after 4 days by wst-8-based colorimetric analysis; assay type: functional
[11] = molecular target: T1, von Hippel-Lindau disease tumor suppressor/Estrogen receptor/Cullin-2; assay: Protac activity against VHL/cullin2/ERalpha in human T47D cells assessed as ERalpha degradation after 4 hrs by Western blot analysis; assay type: cell-based; summary of the method: as §3
Target sequence in this assay (P03372 whole entry): as the sequence (P03372 whole entry, looked up) above
Target sequence in this assay (P40337 whole entry): as the sequence (P40337 whole entry, looked up) above
Target sequence in this assay (Q13617 whole entry): as the sequence (Q13617 whole entry, looked up) above

[12] = molecular target: T1, von Hippel-Lindau disease tumor suppressor/Estrogen receptor/Cullin-2; assay: Protac activity against VHL/cullin2/ERalpha in human MCF7 cells assessed as ERalpha degradation by measuring ER protein/GAPDH ratio at 0.03 nM after 4 hrs by Western blot analysis relative to control; assay type: cell-based; summary of the method: as §1
[13] = molecular target: T1, von Hippel-Lindau disease tumor suppressor/Estrogen receptor/Cullin-2; assay: Protac activity against VHL/cullin2/ERalpha in human MCF7 cells assessed as ERalpha degradation by measuring reduction in ER protein level at 30 nM after 1 hr by Western blot analysis relative to control; assay type: cell-based; parameters: scale not given: the % may be the effect or the level left
Summary of the method: (§4)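 Time course: cells given 30 nM degrader and harvested at time points from 1 h up to 24 h. ERα assessed by Western blot against a GAPDH loading control, with levels taken relative to DMSO.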

[14] = molecular target: T1, von Hippel-Lindau disease tumor suppressor/Estrogen receptor/Cullin-2; assay: Protac activity against VHL/cullin2/ERalpha in human MCF7 cells assessed as ERalpha degradation by measuring ER protein/GAPDH ratio at 5 nM after 4 hrs by Western blot analysis relative to control; assay type: cell-based; summary of the method: as §1
[15] = molecular target: T1, von Hippel-Lindau disease tumor suppressor/Estrogen receptor/Cullin-2; assay: Protac activity against VHL/cullin2/ERalpha in human MCF7 cells assessed as ERalpha degradation by measuring reduction in ER protein level at 30 nM after 3 hrs by Western blot analysis relative to control; assay type: cell-based; parameters: scale not given: the % may be the effect or the level left; summary of the method: as §4
[16] = molecular target: T1, von Hippel-Lindau disease tumor suppressor/Estrogen receptor/Cullin-2; assay: Protac activity against VHL/cullin2/ERalpha in human MCF7 cells assessed as ERalpha degradation by measuring ER protein/GAPDH ratio at 0.1 nM after 4 hrs by Western blot analysis relative to control; assay type: cell-based; summary of the method: as §1
[17] = molecular target: T1, von Hippel-Lindau disease tumor suppressor/Estrogen receptor/Cullin-2; assay: Protac activity against VHL/cullin2/ERalpha in human MCF7 cells assessed as ERalpha degradation by measuring ER protein/GAPDH ratio at 30 nM after 4 hrs by Western blot analysis relative to control; assay type: cell-based; summary of the method: as §1
[18] = molecular target: T1, von Hippel-Lindau disease tumor suppressor/Estrogen receptor/Cullin-2; assay: Protac activity against VHL/cullin2/ERalpha in human T47D cells assessed as ERalpha degradation by measuring ER protein/GAPDH ratio at 1000 nM after 4 hrs by Western blot analysis relative to control; assay type: cell-based; summary of the method: as §3
[19] = molecular target: T1, von Hippel-Lindau disease tumor suppressor/Estrogen receptor/Cullin-2; assay: Protac activity against VHL/cullin2/ERalpha in human T47D cells assessed as ERalpha degradation by measuring ER protein/GAPDH ratio at 30 nM after 4 hrs by Western blot analysis relative to control; assay type: cell-based; summary of the method: as §3
[20] = molecular target: T1, von Hippel-Lindau disease tumor suppressor/Estrogen receptor/Cullin-2; assay: Protac activity against VHL/cullin2/ERalpha in human T47D cells assessed as ERalpha degradation by measuring ER protein/GAPDH ratio at 100 nM after 4 hrs by Western blot analysis relative to control; assay type: cell-based; summary of the method: as §3
[21] = molecular target: T1, von Hippel-Lindau disease tumor suppressor/Estrogen receptor/Cullin-2; assay: Protac activity against VHL/cullin2/ERalpha in human T47D cells assessed as ERalpha degradation by measuring ER protein/GAPDH ratio at 5 nM after 4 hrs by Western blot analysis relative to control; assay type: cell-based; summary of the method: as §3
MCF7 [22] = assay: Antiproliferative activity against human MCF7 cells at 10 to 300 nM after 5 days by crystal violet staining based assay; assay type: functional, cell-based
Summary of the method: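 MCF-7 cells in DMEM with 10% FBS and penicillin/streptomycin, passages 3−8, exposed to compounds at 10, 100 and 300 nM for 5 days, then fixed and stained with crystal violet.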

[23] = molecular target: T1, von Hippel-Lindau disease tumor suppressor/Estrogen receptor/Cullin-2; assay: Protac activity against VHL/cullin2/ERalpha in human T47D cells assessed as ERalpha degradation by measuring ER protein/GAPDH ratio at 10 nM after 4 hrs by Western blot analysis relative to control; assay type: cell-based; summary of the method: as §3
[24] = molecular target: T1, von Hippel-Lindau disease tumor suppressor/Estrogen receptor/Cullin-2; assay: Protac activity against VHL/cullin2/ERalpha in human MCF7 cells assessed as ERalpha degradation by measuring ER protein/GAPDH ratio at 300 nM after 4 hrs by Western blot analysis relative to control; assay type: cell-based; summary of the method: as §1
[25] = molecular target: T1, von Hippel-Lindau disease tumor suppressor/Estrogen receptor/Cullin-2; assay: Protac activity against VHL/cullin2/ERalpha in human MCF7 cells assessed as ERalpha degradation by measuring reduction in ER protein level pre-treated with carfilzomib for 2 hrs followed by compound exposure at 30 nM for 4 hrs by Western blot analysis; assay type: cell-based
[26] = molecular target: T1, von Hippel-Lindau disease tumor suppressor/Estrogen receptor/Cullin-2; assay: Protac activity against VHL/cullin2/ERalpha in human MCF7 cells assessed as ERalpha degradation after 4 hrs by Western blot analysis; assay type: cell-based; summary of the method: as §1
Target sequence in this assay (P03372 whole entry): as the sequence (P03372 whole entry, looked up) above
Target sequence in this assay (P40337 whole entry): as the sequence (P40337 whole entry, looked up) above
Target sequence in this assay (Q13617 whole entry): as the sequence (Q13617 whole entry, looked up) above

[27] = molecular target: T1, von Hippel-Lindau disease tumor suppressor/Estrogen receptor/Cullin-2; assay: Protac activity against VHL/cullin2/ERalpha in human T47D cells assessed as ERalpha degradation by measuring ER protein/GAPDH ratio at 0.1 nM after 4 hrs by Western blot analysis relative to control; assay type: cell-based; summary of the method: as §3
[28] = Inhibition of cell growth in primary human mammary epithelial cells at 10^-13 to 10^-6 M after 4 days by wst-8-based colorimetric analysis; details: 96 h; summary of the method: as §2
[29] = molecular target: T1, von Hippel-Lindau disease tumor suppressor/Estrogen receptor/Cullin-2; assay: Protac activity against VHL/cullin2/ERalpha in human MCF7 cells assessed as ERalpha degradation by measuring ER protein/GAPDH ratio at 0.3 nM after 4 hrs by Western blot analysis relative to control; assay type: cell-based; summary of the method: as §1
[30] = molecular target: T1, von Hippel-Lindau disease tumor suppressor/Estrogen receptor/Cullin-2; assay: Protac activity against VHL/cullin2/ERalpha in human T47D cells assessed as ERalpha degradation by measuring reduction in ER protein level at 30 nM after 1 to 3 hrs by Western blot analysis relative to control; assay type: cell-based; summary of the method: as §4
[31] = molecular target: T1, von Hippel-Lindau disease tumor suppressor/Estrogen receptor/Cullin-2; assay: Protac activity against VHL/cullin2/ERalpha in human T47D cells assessed as ERalpha degradation by measuring reduction in ER protein level at 30 nM after 1 to 24 hrs hrs by Western blot analysis relative to control; assay type: cell-based; summary of the method: as §4
[32] = molecular target: T1, von Hippel-Lindau disease tumor suppressor/Estrogen receptor/Cullin-2; assay: Protac activity against VHL/cullin2/ERalpha in human T47D cells assessed as ERalpha degradation by measuring ER protein/GAPDH ratio at 0.6 nM after 4 hrs by Western blot analysis relative to control; assay type: cell-based; summary of the method: as §3
[33] = molecular target: T1, von Hippel-Lindau disease tumor suppressor/Estrogen receptor/Cullin-2; assay: Protac activity against VHL/cullin2/ERalpha in human T47D cells assessed as ERalpha degradation by measuring ER protein/GAPDH ratio at 1 nM after 4 hrs by Western blot analysis relative to control; assay type: cell-based; summary of the method: as §3
[34] = molecular target: T1, von Hippel-Lindau disease tumor suppressor/Estrogen receptor/Cullin-2; assay: Protac activity against VHL/cullin2/ERalpha in human T47D cells assessed as ERalpha degradation by measuring ER protein/GAPDH ratio at 300 nM after 4 hrs by Western blot analysis relative to control; assay type: cell-based; summary of the method: as §3
[35] = molecular target: T1, von Hippel-Lindau disease tumor suppressor/Estrogen receptor/Cullin-2; assay: Protac activity against VHL/cullin2/ERalpha in human T47D cells assessed as ERalpha degradation by measuring ER protein/GAPDH ratio at 0.03 nM after 4 hrs by Western blot analysis relative to control; assay type: cell-based; summary of the method: as §3

Ratio [1]: 21
Ratio [2]: 0.4
Ratio [3]: 64
Ratio [4]: 0.3
SMILES: CCN(CCCCCCCC(=O)N[C@H](C(=O)N1C[C@H](O)C[C@H]1C(=O)N[C@@H](C)c1ccc(-c2scnc2C)cc1)C(C)(C)C)CCOc1ccc(C(=O)c2c(-c3ccc(O)cc3)sc3cc(O)ccc23)cc1

Ratio [1]: 89
GI50 (MCF7 [6]): 0.028 nM
Ratio [2]: 171
Ratio [4]: 159
SMILES: CCNCCc1ccc(CN(CC)c2cc(OC)ccc2[C@@H]2CCc3cc(O)ccc3C2)cc1 [ELACESTRANT]
Imax (MCF7 [5]): 25.7%

IC50 [7]: 41000 nM
SMILES: CC(=O)N[C@H](C(=O)N1C[C@H](O)C[C@H]1C(=O)N[C@@H](C)c1ccc(C(C)C)cc1)C(C)(C)C

Ratio [8]: 12
Activity [9]: inactive
Ratio [10]: 62
DC50 [11]: 0.43 nM
Ratio [12]: 84
Activity [13]: > 80%
Ratio [14]: 0.3
Activity [15]: 100%
Ratio [16]: 76
Ratio [17]: 0.3
Ratio [18]: 25
Ratio [19]: 2
Ratio [20]: 4
Ratio [21]: 4
Ratio [23]: 3
Ratio [24]: 0.3
Ratio [1]: 8
Activity [25]: inactive
DC50 [26]: 0.17 nM
GI50 (MCF7 [6]): 0.77 nM
Ratio [27]: 73
Ratio [29]: 28
Activity [30]: Active
Ratio [2]: 0.3
Ratio [3]: 13
Activity [31]: Active
Ratio [32]: 58
Ratio [33]: 33
Ratio [34]: 6
Ratio [35]: 84
Ratio [4]: 0.3
SMILES: CCN(CCCCCOCC(=O)N[C@H](C(=O)N1C[C@H](O)C[C@H]1C(=O)N[C@@H](C)c1ccc(-c2scnc2C)cc1)C(C)(C)C)CCOc1ccc(C(=O)c2c(-c3ccc(O)cc3)sc3cc(O)ccc23)cc1
Imax (MCF7 [5]): 57.5%
growth inhibition (GI) (MDA-MB-231): inactive
Activity (MCF7 [22]): Active
Activity [28]: Non-Toxic
